ChEMBL document CHEMBL4680104, “Structure-Based Optimization of Small-Molecule Inhibitors for the β-Catenin/B-Cell Lymphoma 9 Protein-Protein Interaction” (J Med Chem, 2018)
Calls of active or inactive are those of the source. The calls are words filed in the database; no cut-off is given here.

Key:
[1] = molecular target: T1, beta-catenin-B-cell lymphoma 9 protein complex (Homo sapiens, UniProt P35222); assay: Inhibition of protein interaction between beta-catenin (unknown origin)/BCL9 in human SW480 cells transfected with beta-catenin assessed as reduction in Wnt/beta-catenin transactivation incubated for 24 hrs by Wnt-responsive TOP-Flash luciferase reporter assay; type: cell-based
T1 sequence (P35222 whole entry): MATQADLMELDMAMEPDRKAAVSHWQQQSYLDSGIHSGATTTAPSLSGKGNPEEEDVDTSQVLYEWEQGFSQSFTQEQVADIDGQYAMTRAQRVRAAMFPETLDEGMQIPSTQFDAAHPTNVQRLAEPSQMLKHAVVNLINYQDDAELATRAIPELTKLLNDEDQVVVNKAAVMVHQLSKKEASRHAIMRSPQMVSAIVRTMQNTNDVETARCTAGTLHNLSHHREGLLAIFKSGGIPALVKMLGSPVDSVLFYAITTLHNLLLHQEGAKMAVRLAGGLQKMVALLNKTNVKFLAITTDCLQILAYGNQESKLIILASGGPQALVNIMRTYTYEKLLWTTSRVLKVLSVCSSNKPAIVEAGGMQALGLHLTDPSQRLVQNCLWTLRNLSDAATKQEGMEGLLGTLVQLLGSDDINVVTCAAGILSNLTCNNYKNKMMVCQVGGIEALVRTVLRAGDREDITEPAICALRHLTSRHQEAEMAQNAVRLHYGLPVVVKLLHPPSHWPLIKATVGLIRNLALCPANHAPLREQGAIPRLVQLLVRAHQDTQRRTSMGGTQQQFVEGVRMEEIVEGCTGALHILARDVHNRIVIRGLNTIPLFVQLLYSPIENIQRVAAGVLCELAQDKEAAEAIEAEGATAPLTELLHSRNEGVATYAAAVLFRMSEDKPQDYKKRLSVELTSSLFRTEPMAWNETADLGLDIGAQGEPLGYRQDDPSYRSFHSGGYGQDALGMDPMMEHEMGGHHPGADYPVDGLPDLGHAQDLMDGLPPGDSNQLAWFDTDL
T1 sequence (O00512 whole entry): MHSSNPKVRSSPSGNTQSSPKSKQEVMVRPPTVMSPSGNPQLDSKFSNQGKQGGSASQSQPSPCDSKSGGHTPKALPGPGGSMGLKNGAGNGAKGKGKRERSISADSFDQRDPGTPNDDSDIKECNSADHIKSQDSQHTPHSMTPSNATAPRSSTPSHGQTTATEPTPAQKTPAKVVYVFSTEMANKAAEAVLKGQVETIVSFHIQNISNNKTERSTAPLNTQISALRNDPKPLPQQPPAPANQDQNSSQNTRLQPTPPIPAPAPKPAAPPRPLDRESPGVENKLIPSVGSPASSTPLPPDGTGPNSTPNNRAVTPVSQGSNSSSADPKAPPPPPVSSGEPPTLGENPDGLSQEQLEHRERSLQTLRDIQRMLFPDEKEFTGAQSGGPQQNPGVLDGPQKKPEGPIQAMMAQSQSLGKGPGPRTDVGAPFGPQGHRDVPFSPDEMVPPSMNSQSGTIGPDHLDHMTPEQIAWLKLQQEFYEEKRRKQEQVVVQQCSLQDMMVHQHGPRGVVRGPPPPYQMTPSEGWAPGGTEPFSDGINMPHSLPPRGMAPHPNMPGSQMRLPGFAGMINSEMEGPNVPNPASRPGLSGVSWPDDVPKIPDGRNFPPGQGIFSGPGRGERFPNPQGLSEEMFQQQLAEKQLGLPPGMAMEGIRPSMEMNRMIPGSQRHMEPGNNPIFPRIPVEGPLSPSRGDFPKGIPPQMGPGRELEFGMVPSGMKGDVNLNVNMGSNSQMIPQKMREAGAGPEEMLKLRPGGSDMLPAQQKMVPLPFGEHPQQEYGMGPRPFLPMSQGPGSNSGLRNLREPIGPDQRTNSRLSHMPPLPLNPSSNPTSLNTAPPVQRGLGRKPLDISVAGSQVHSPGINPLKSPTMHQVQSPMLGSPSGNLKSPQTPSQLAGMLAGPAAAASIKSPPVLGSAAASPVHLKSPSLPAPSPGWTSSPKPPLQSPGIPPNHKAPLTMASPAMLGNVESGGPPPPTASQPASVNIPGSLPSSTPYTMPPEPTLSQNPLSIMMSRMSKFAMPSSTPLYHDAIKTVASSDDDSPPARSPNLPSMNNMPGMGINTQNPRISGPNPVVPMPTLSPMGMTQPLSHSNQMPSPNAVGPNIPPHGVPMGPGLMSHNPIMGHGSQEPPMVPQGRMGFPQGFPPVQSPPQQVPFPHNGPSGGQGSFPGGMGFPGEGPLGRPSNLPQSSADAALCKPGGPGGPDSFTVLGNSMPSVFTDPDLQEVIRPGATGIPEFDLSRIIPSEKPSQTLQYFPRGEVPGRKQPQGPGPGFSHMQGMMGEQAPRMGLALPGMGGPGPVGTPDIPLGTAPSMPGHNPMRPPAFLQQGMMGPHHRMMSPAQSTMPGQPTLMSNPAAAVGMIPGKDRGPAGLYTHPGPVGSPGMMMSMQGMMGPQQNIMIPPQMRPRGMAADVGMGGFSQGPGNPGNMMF

[2] = molecular target: T2, beta-catenin-B-cell lymphoma 9 protein complex (Homo sapiens) (UniProt P35222+O00512); assay: Inhibition of protein interaction between beta-catenin (unknown origin)/BCL9 in HEK293 cells transfected with beta-catenin assessed as reduction in Wnt/beta-catenin transactivation incubated for 24 hrs by Wnt-responsive FOP-Flash luciferase reporter assay; type: cell-based
Summary of the method: (§1)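 HEK293 cells were cotransfected using FuGENE6 with 45 ng TOPFlash or FOPFlash reporter, 135 ng pcDNA3.1-β-catenin and 20 ng pCMV-RL normalization reporter. After 24 h in DMEM with 10% FBS at 37 °C, inhibitors or DMSO were added for 24 h. Reporter activity was read with a dual luciferase system, normalized, and compared with DMSO-treated cells. Triplicate.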

SW480 [3] = assay: Cytotoxic activity in human SW480 cells at 50 to 100 uM incubated for 4 hrs by LDH release assay; type: cell-based; details: sw480, 4 h, dose 50-100 µM
Summary of the method: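 SW480 cells were seeded at 2 × 10^4 cells/well and kept overnight at 37 °C. They were then exposed to a range of inhibitor concentrations for 4 h. LDH in the culture supernatant was measured with a diagnostic kit by absorbance at 490 nm. Percent cytotoxicity was calculated from experimental release against maximum release, with background subtracted. Run in triplicate.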

MDA-MB-231 = assay: Cytotoxicity in human MDA-MB-231 cells assessed as reduction in cell viability incubated for 72 hrs by MTS assay; type: functional, cell-based; details: MDA-MB-231, 72 h
Summary of the method: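 Triple-negative breast cancer line seeded at 5 × 10^3 cells/well, held overnight at 37 °C, then exposed to inhibitor over a concentration range for 72 h. Viability read out with a fresh 1:19 mix of PMS (0.92 mg/mL) and MTS (2 mg/mL), incubated 3 h at 37 °C, A490 measured.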

[4] = molecular target: T1, beta-catenin-B-cell lymphoma 9 protein complex; assay: Inhibition of protein interaction between C-terminal 6x-histidine tagged full-length beta-catenin (1 to 781 residues) (unknown origin)/N-terminal biotinylated human BCL9 ( 350 to 375 residues) incubated for 1 hr by Alpha-screen competitive inhibition assay; type: protein-complex assay
Summary of the method: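 Full-length β-catenin (residues 1–781) with a C-terminal His6 tag was expressed in E. coli BL21(DE3) after IPTG induction at 20 °C. It was purified by Ni-NTA, anion-exchange and size-exclusion chromatography. For the assay, 40 nM β-catenin was preincubated for 30 min at 4 °C with 5 nM biotinylated BCL9 or 10 nM biotinylated E-cadherin. Inhibitor was then added for 1 h at 4 °C, followed by 10 μg/mL donor and acceptor beads for 1 h at 4 °C. IC50 was obtained by nonlinear fit and converted to Ki by the Nikolovska-Coleska method. Triplicate, mean ± SD.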

[5] = molecular target: T2, beta-catenin-B-cell lymphoma 9 protein complex (Homo sapiens); assay: Inhibition of protein interaction between beta-catenin (unknown origin)/BCL9 in human HEK293 cells transfected with beta-catenin assessed as reduction in Wnt/beta-catenin transactivation incubated for 24 hrs by Wnt-responsive FOP-Flash luciferase reporter assay
HCT-116 = assay: Cytotoxicity in human HCT-116 cells assessed as reduction in cell viability incubated for 72 hrs by MTS assay; type: functional, cell-based; details: HCT-116, 72 h
Summary of the method: (§2)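 Cells seeded at 5 × 10^3 cells/well, kept overnight at 37 °C, then exposed to inhibitors at various concentrations for 72 h. Viability read with a freshly mixed PMS (0.92 mg/mL) : MTS (2 mg/mL) reagent at 1:19, incubated 3 h at 37 °C, A490 measured. […] Triplicate; mean ± SD.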

SW480 [6] = assay: Cytotoxicity in human SW480 cells assessed as reduction in cell viability incubated for 72 hrs by MTS assay; type: functional, cell-based; details: SW480, 72 h; summary of the method: as §2
[7] = molecular target: T1, beta-catenin-B-cell lymphoma 9 protein complex; assay: Inhibition of protein interaction between beta-catenin (unknown origin)/BCL9 in HEK293 cells transfected with beta-catenin assessed as reduction in Wnt/beta-catenin transactivation incubated for 24 hrs by Wnt-responsive TOP-Flash luciferase reporter assay; type: cell-based; summary of the method: as §1
A549 = assay: Cytotoxicity in human A549 cells assessed as reduction in cell viability incubated for 72 hrs by MTS assay; type: functional, cell-based; details: A549, 72 h; summary of the method: as §2

SMILES	IC50 [1]	inhibition [2]	Activity (SW480 [3])	IC50 (MDA-MB-231)	Ki [4]	inhibition [5]	IC50 (HCT-116)	IC50 (SW480 [6])	IC50 [7]	IC50 (A549)
Cl.Cl.O=C(Nc1ccc(O[C@H]2CCNC2)c(-c2ccc(F)cc2)c1)c1ccc(O[C@H]2CCNC2)c(C2=CCCCC2)c1	8.7 µM	Active	Toxic	3.4 µM	7.1 µM	Active	6.9 µM	3.7 µM	–	–
Cl.Cl.N#Cc1ccc(-c2cc(NC(=O)c3ccc(O[C@H]4CCNC4)c(-c4ccc(F)c(F)c4)c3)ccc2O[C@H]2CCNC2)cc1	–	–	Toxic	–	3.8 µM	–	–	6.1 µM	> 25 µM	–
Cc1ccccc1-c1cc(NC(=O)c2ccc(O[C@H]3CCNC3)c(-c3ccc(F)c(F)c3)c2)ccc1O[C@H]1CCNC1.Cl.Cl	5.2 µM	Active	Toxic	3.1 µM	5.9 µM	Active	5.7 µM	1.2 µM	–	23 µM
Cc1ccc(-c2cc(NC(=O)c3ccc(O[C@H]4CCNC4)c(-c4ccc(F)c(F)c4)c3)ccc2O[C@H]2CCNC2)cc1.Cl.Cl	–	–	Toxic	–	6.5 µM	–	–	1.6 µM	–	–
Cl.Cl.O=C(Nc1ccc(O[C@H]2CCNC2)c(-c2ccc(F)nc2)c1)c1ccc(O[C@H]2CCNC2)c(-c2ccc(F)c(F)c2)c1	–	–	Toxic	–	16 µM	–	–	15 µM	–	–
Cl.Cl.O=C(Nc1cnc(O[C@H]2CCNC2)c(-c2ccc(F)cc2)c1)c1cnc(O[C@H]2CCNC2)c(-c2ccc(F)c(F)c2)c1	–	–	Toxic	–	7.3 µM	–	–	9.9 µM	–	–
Cl.Cl.N#Cc1cccc(-c2cc(NC(=O)c3ccc(O[C@H]4CCNC4)c(-c4ccc(F)c(F)c4)c3)ccc2O[C@H]2CCNC2)c1	–	–	Toxic	–	4.2 µM	–	–	4.3 µM	> 25 µM	–
Cl.Cl.O=C(Nc1ccc(O[C@H]2CCNC2)c(-c2ccccc2C(F)(F)F)c1)c1ccc(O[C@H]2CCNC2)c(-c2ccc(F)c(F)c2)c1	–	–	Toxic	–	3.8 µM	–	–	2.6 µM	–	–
Cc1cccc(-c2cc(NC(=O)c3ccc(O[C@H]4CCNC4)c(-c4ccc(F)c(F)c4)c3)ccc2O[C@H]2CCNC2)c1.Cl.Cl	–	–	Toxic	1.4 µM	3.1 µM	–	1.4 µM	2.2 µM	–	4.5 µM
Cl.Cl.O=C(Nc1ccc(O[C@H]2CCNC2)c(-c2ccc(F)cc2)c1)c1ccc(O[C@H]2CCNC2)c(C2CCCCC2)c1	–	–	Toxic	–	14 µM	–	3.8 µM	6.6 µM	–	3.8 µM
Cl.Cl.O=C(Nc1ccc(O[C@H]2CCNC2)c(-c2ccc(F)cc2)c1)c1ccc(O[C@H]2CCNC2)c(-c2ccc(F)nc2)c1	–	–	Non-Toxic	–	19 µM	–	–	21 µM	–	–
Cl.Cl.O=C(Nc1cnc(O[C@H]2CCNC2)c(-c2ccc(F)cc2)c1)c1ccc(O[C@H]2CCNC2)c(-c2ccc(F)c(F)c2)c1	7.7 µM	Active	Toxic	3.1 µM	8.2 µM	Active	–	1.7 µM	10 µM	29 µM
